Laboratory results taken from ChEMBL document CHEMBL1166010, “(E)-2-styrylchromones as potential anti-norovirus agents” (Bioorg Med Chem, 2010).

Assays:
rhinovirus B14 = assay: Antiviral activity against HRV-14 infected in human HeLa cells assessed as inhibition of viral plaque formation; assay type: functional, organism-based; settings: Rhinovirus B
rhinovirus A1B = assay: Antiviral activity against HRV-1B infected in human HeLa cells assessed as inhibition of viral plaque formation; assay type: functional, organism-based, Human rhinovirus 1B; settings: Rhinovirus A
[1] = Cytotoxicity against mouse RAW264.7 cells after 48 hrs by MTT assay; assay type: cell-based
[2] = Cytotoxicity against mouse RAW264.7 cells assessed as maximum non-toxic dose after 48 hrs by MTT assay; assay type: cell-based
Summary of the method: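 RAW 264.7 cells exposed 48 h to serial dilutions (top 150 µM, 100 µM for one compound) in duplicate, control 0.25% DMSO. MTT 0.5 mg/mL added for 4 h, formazan dissolved in DMSO, absorbance 550 nm. […] 3–4 independent experiments.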

[3] = Cytotoxicity against mouse RAW264.7 cells assessed as cell viability at 2.34 uM after 48 hrs by MTT assay; assay type: cell-based; settings: read-out: Activity
[4] = Antiviral activity against MNV1 CW1 infected in mouse RAW264.7 cells assessed as inhibition of viral plaque formation after 24 hrs by neutral red staining; assay type: functional, cell-based, Murine norovirus 1; settings: for IC50: Murine norovirus 1, CW1, RAW264.7, 24 h
Summary of the method: (§1)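 Confluent RAW 264.7 cells (plated at 5.0 × 10^5 cells/mL, 24 h, then maintenance medium with 2% FBS) infected 1 h at 37 °C with MNV-1.CW1 at 20-80 PFU/well, with compound present during infection and in first agarose overlay for 24 h. Second overlay with neutral red, further 24 h, plaques counted. Top concentration 50 µM (10 µM for some).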

[5] = Antiviral activity against MNV1 CW1 infected in mouse RAW264.7 cells assessed as inhibition of viral plaque formation at 50 uM after 24 hrs by neutral red staining; assay type: functional, Murine norovirus 1; settings: Norwalk virus, CW1, RAW264.7, 24 h; summary of the method: as §1
[6] = Antiviral activity against MNV1 CW1 infected in mouse RAW264.7 cells assessed as inhibition of viral plaque formation at 10 uM after 24 hrs by neutral red staining; assay type: functional, Murine norovirus 1; settings: Norwalk virus, CW1, RAW264.7, 24 h; summary of the method: as §1
[7] = Selectivity index, ratio of CC50 for mouse RAW264.7 cells to IC50 for MNV1 CW1 infected in mouse RAW264.7 cells; assay type: functional
[8] = Antiviral activity against MNV1 CW1 infected in mouse RAW264.7 cells assessed as inhibition of viral plaque formation treated for 1 hr during viral infection followed by 48 hrs compound addition post infection by neutral red staining; assay type: functional, cell-based, Murine norovirus 1; settings: Norwalk virus, CW1, RAW264.7; summary of the method: as §1
RAW264.7 [9] = assay: Cytotoxicity against mouse RAW264.7 cells at 100 uM after 48 hrs by MTT assay; assay type: cell-based; settings: raw264.7, 48 h
[10] = (§2) Antiviral activity against MNV1 CW1 infected in mouse RAW264.7 cells assessed as inhibition of viral plaque formation treated for 48 hrs after viral infection by neutral red staining; assay type: functional, cell-based, Murine norovirus 1; settings: Norwalk virus, CW1, RAW264.7, 48 h
Summary of the method: (§3)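 Compound added only in the agarose overlays for 48 h after 1 h MNV-1.CW1 infection of confluent RAW 264.7 cells; neutral red second overlay at 24 h, plaques counted after further 24 h. IC50 relative to DMSO-treated infected control; run alongside standard conditions.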

RAW264.7 [11] = assay: as §2; assay type: functional, cell-based; settings: Murine norovirus 1; summary of the method: as §3
[12] = (§4) Antiviral activity against MNV1 CW1 infected in mouse RAW264.7 cells assessed as inhibition of viral plaque formation treated for 1 hr during viral infection by neutral red staining; assay type: functional, cell-based, Murine norovirus 1; settings: Norwalk virus, CW1, RAW264.7, 1 h
Summary of the method: (§5)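 Time-of-addition variant: RAW 264.7 cells exposed to serial compound concentrations only during the 1 h MNV-1.CW1 infection at 37 °C, then compound-free agarose overlays (neutral red second overlay, 24 h + 24 h) and plaque count. IC50 vs DMSO control; three independent experiments in duplicate.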

RAW264.7 [13] = assay: as §4; assay type: functional, cell-based; settings: Murine norovirus 1; summary of the method: as §5

IC50 (rhinovirus B14) | IC50 (rhinovirus A1B) | Structure (SMILES) | CC50 at 48 h [1] | MNTC at 48 h ([2]; read-out: MNTD70) | MNTC at 48 h ([2]; read-out: MNTD90) | viability at 48 h, 2.34 µM [3] | IC50 [4] | inhibition at 50 µM [5] | inhibition at 10 µM [6] | Ratio CC50/IC50 [7] | IC50 [8] | Activity (RAW264.7 [9]) | IC50 [10] | inhibition (RAW264.7 [11]) | IC50 [12] | inhibition (RAW264.7 [13]) | inhibition (INH) [4]
6.41 µM | 9.29 µM | O=c1cc(/C=C/c2ccc(O)cc2)oc2ccccc12 | > 150 µM | > 150 µM | < 2.34 µM | 86% | > 50 µM | 21.1% | – | – | – | – | – | – | – | – | –
– | – | C/C(=C\c1ccccc1)c1oc2ccccc2c(=O)c1O | 46.7 µM | 18.8 µM | < 2.34 µM | 81% | > 10 µM | – | 40.8% | – | – | – | – | – | – | – | –
– | – | O=c1cc(/C=C/c2ccccc2)oc2cccc(O)c12 | > 150 µM | > 150 µM | 4.69 µM | – | 7 µM | – | – | >21.6 | 6.9 µM | Non-toxic | 8.2 µM | Dose-dependent effect | 39 µM | Dose-dependent effect | –
– | – | O=c1cc(/C=C/c2ccccc2)oc2cccc(OCc3ccccc3)c12 | > 150 µM | > 150 µM | 75 µM | – | > 50 µM | 39.4% | – | – | – | – | – | – | – | – | –
1.6 µM | 1.1 µM | COc1c(/C=C/c2ccccc2)oc2ccccc2c1=O | > 150 µM | 75 µM | 37.5 µM | – | 37.9 µM | – | – | >4 | – | – | – | – | – | – | –
> 25 µM | 6.19 µM | O=c1cc(/C=C/c2ccccc2)oc2ccccc12 | > 150 µM | > 150 µM | 75 µM | – | 17.7 µM | – | – | >8.5 | – | – | – | – | – | – | –
– | – | COc1ccc(/C=C/c2cc(=O)c3ccccc3o2)cc1 | – | > 100 µM | 50 µM | – | – | – | – | – | – | – | – | – | – | – | –
– | – | O=c1cc(/C=C/c2ccc(Cl)cc2)oc2ccccc12 | – | > 150 µM | 75 µM | – | – | – | – | – | – | – | – | – | – | – | –
9.76 µM | 5.13 µM | O=c1c(O)c(/C=C/c2ccccc2)oc2ccccc12 | 52.1 µM | 18.8 µM | 2.34 µM | – | > 10 µM | – | 6.8% | – | – | – | – | – | – | – | –
> 6.25 µM | > 6.25 µM | Cc1ccc(/C=C/c2cc(=O)c3ccccc3o2)cc1 | > 150 µM | > 150 µM | > 150 µM | – | 23.7 µM | – | – | >6.3 | – | – | – | – | – | – | –
– | – | C/C(=C\c1ccccc1)c1cc(=O)c2ccccc2o1 | > 150 µM | > 150 µM | > 150 µM | – | 18 µM | – | – | >8.3 | – | – | – | – | – | – | –
– | – | O=c1ccoc2ccccc12 [CHROMONE] | > 150 µM | > 150 µM | 37.5 µM | – | > 50 µM | – | – | – | – | – | – | – | – | – | 29.9%
